Measurements collected from several papers.
Lines come from different studies, so protocols differ.
JAK2 JH1: Tyrosine-protein kinase JAK2, JH1 (JAK2, Homo sapiens, UniProt O60674)
JAK2: Tyrosine-protein kinase JAK2 (JAK2, Homo sapiens, UniProt O60674)

Compound	target	test	conditions	endpoint	value
CO[C@@H]1[C@H](N(C)C(=O)c2ccccc2)C[C@H]2O[C@]1(C)n1c3ccccc3c3c4c(c5c6ccccc6n2c5c31)C(=O)NC4	JAK2 JH1	enzyme activity, inhibitor	1 µM	inhibition	100%
CN1CCN(C(=O)c2ccc(NC(=O)Nc3ccc(N(C)c4ccnc(Nc5ccc(CS(C)(=O)=O)cc5)n4)cc3)cc2)CC1	JAK2 JH1	cell-free assay, competition with immobilised ligand	1 µM	remaining binding	4.7%
N#Cc1ccc(NC(=O)Nc2ccccc2)cc1	JAK2 JH1	cell-free assay, competition with immobilised ligand	25 µM	remaining binding	86%
CC(C)S(=O)(=O)c1ccc2nccc(Nc3ccc4sc(C5CCCC5)nc4c3)c2c1	JAK2	enzyme activity, inhibitor	1 µM	activity vs control	98%
COc1ccc2oc(-c3ccc4nc(N)oc4c3)c/c(=N\c3ccccc3NC(=O)CCN)c2c1	JAK2	binding	1 µM	remaining binding	96%
CCCCC(=O)Nc1ccc(-c2ccc3ncn(CCC)c(=O)c3c2)cn1	JAK2 JH1	binding, competition with immobilised ligand	0.5 µM	remaining binding	100%
C=CC(=O)N1CCC([C@@H]2CCNc3c(C(N)=O)c(-c4ccc(Oc5ccccc5)cc4)nn32)CC1	JAK2 JH1	enzyme activity, inhibitor	1 µM	inhibition	12%
C#Cc1cc(-c2cc(Nc3nc(N[C@@H](C)c4ccc(F)cn4)ncc3Cl)n[nH]2)ccc1C=O	JAK2	enzyme activity, inhibitor	0.2 µM	inhibition	99.7%
C1=C/COCc2cc(ccc2OCCN2CCCC2)Nc2nccc(n2)-c2cccc(c2)COC/1	JAK2 JH1	cell-free assay	0.1 µM	remaining signal	6.8%
C[C@H]1CC[C@H](n2c3cnccc3c3cnc(Nc4ccc5c(n4)CCN(C(=O)CO)C5)nc32)CC1	JAK2 JH1	cell-free assay, competition with immobilised ligand	1 µM	remaining binding	50%
